Measured values from different studies.
Lines come from different studies, so protocols differ.
Cell line: NCI-H1299
Observed: cell growth or viability

| SMILES | technique | tested at | time | quantity | result |
| --- | --- | --- | --- | --- | --- |
| C/C(=N\O)c1ccc(-c2cccc(C#N)c2)c(Cl)c1O | MTT | 30 µM | 48 h | viability | 82% |
| CCCc1ccc(OCC(O)CNC/C=C/c2ccccc2OC)cc1 (centres unmarked) | CCK-8 | – | 72 h | IC50 | 11.4 µM |
| Cc1c(-c2cccc(C(F)(F)F)c2)sc2[nH]c(=O)n([C@H](C)c3cccc4ccccc34)c(=O)c12 | – | 10 µM | – | inhibition | > 80% |
| COc1cc2c(Nc3ccc(NC(=O)c4ccccc4)cc3)ncnc2cc1OCCCN1CCOCC1 | MTS | – | 72 h | IC50 | 0.7 µM |
| COc1cccc(-c2ccc(/C(C)=N/O)c(O)c2Cl)c1 | MTT | 30 µM | 48 h | viability | 90% |
| COc1ccccc1OCCN1CCOC(COc2cccc3[nH]c4ccccc4c23)C1 (centres unmarked) | CCK-8 | – | 72 h | IC50 | > 100 µM |
| Cc1cc2c(cc1N1C(=O)c3cccc4c(CCCO)ccc(c34)C1=O)n(C)c(=O)n2C (racemic) | resazurin | – | – | GI50 | > 10 µM |
| CN1C[C@H](C(=O)N[C@]2(C)O[C@@]3(O)[C@@H]4CCCN4C(=O)[C@H](Cc4ccccc4)N3C2=O)C[C@@H]2c3cccc4[nH]cc(c34)C[C@H]21 | MTT | – | 72 h | EC50 | 70 µM |
| COc1ccccc1C#CCNCC(O)COc1cccc2[nH]c3ccccc3c12 (centres unmarked) | CCK-8 | – | 72 h | IC50 | > 100 µM |
| COc1ccc(-c2ccc(/C(C)=N/O)c(O)c2Cl)cc1C | MTT | 30 µM | 48 h | viability | 76% |
| C=C(c1ccc(C(=O)O)cc1)c1cc2c(cc1C)C(C)(C)CCC2(C)C | MTT | – | 72 h | EC50 | 44 µM |
